Data as given in ChEMBL document CHEMBL3875163, “Novel urea and bis-urea primaquine derivatives with hydroxyphenyl or halogenphenyl substituents: Synthesis and biological evaluation” (Eur J Med Chem, 2016).
Converted amounts (≈) assume the structure as drawn.

Experiments:
[1] = Antioxidant activity assessed as DPPH radical scavenging activity at 100 uM after 20 mins relative to control; type: functional
In short: (§1)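 Compound in DMSO added to DPPH in absolute ethanol, 0.1 mM final; absorbance at 517 nm after 20 and 60 min at room temperature. At least triplicate.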

[2] = Antioxidant activity assessed as DPPH radical scavenging activity at 100 uM after 60 mins relative to control; type: functional; in short: as §1
[3] = system: Glycine max; assay: Inhibition of soybean LOX assessed as reduction in conversion of sodium linoleate to 13-hydroperoxylinoleic acid at 1 x 10^-4 M relative to control
In short: (§2)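 Soybean lipoxygenase incubated at room temperature with sodium linoleate (0.1 mM) and test compound (DMSO stocks); formation of 13-hydroperoxylinoleic acid read at 234 nm. Single-point screening at 1 × 10^-4 M; IC50 from several concentrations. At least triplicate.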

[4] = Inhibition of soybean LOX assessed as reduction in conversion of sodium linoleate to 13-hydroperoxylinoleic acid; design: species or system Glycine max; in short: as §2
[5] = Growth inhibition of mouse L1210 cells after 72 hrs by MTT assay; type: functional, cell-based; conditions: L1210, 72 h
[6] = Growth inhibition of human Molt4/C8 cells after 72 hrs by MTT assay; type: functional, cell-based; conditions: MOLT-4, 72 h
[7] = Growth inhibition of human CEM cells after 72 hrs by MTT assay; type: functional, cell-based; conditions: CCRF-CEM
[8] = Growth inhibition of human HeLa cells after 72 hrs by MTT assay; type: functional, cell-based
[9] = Growth inhibition of human MIAPaCa2 cells after 72 hrs by MTT assay; type: functional, cell-based; conditions: MIA PaCa-2, 72 h
[10] = Growth inhibition of human NCI-H460 cells after 72 hrs by MTT assay; type: functional, cell-based; conditions: NCI-H460, 72 h
In short: (§3)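 Modified NCI DTP protocol: cells in DMEM with 10% FBS, 2 mM glutamine, antibiotics, 37 °C, 5% CO2; seeded 1 × 10^4 to 3 × 10^4 cells/ml on day 0, exposed to five 10-fold dilutions (10^-8 to 10^-4 M) for 72 h; solvent control. MTT read-out; quadruplicate points in three experiments; IC50 by linear regression of growth percentages bracketing 50%.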

[11] = Growth inhibition of human SW620 cells after 72 hrs by MTT assay; type: functional, cell-based; conditions: SW-620, 72 h; in short: as §3
[12] = Growth inhibition of human MCF7 cells after 72 hrs by MTT assay; type: functional, cell-based; conditions: MCF7, 72 h; in short: as §3
[13] = Antioxidant activity assessed as inhibition of AAPH-induced linoleic acid lipid peroxidation at 1 x 10^-4 M by UV-absorbance method relative to control; type: functional
In short: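 Linoleic acid peroxidation: 16 mM sodium linoleate dispersion in 0.05 M phosphate buffer pH 7.4 at 37 °C under air, initiated by AAPH (40 mM solution); compound at 1 × 10^-4 M; oxidation followed at 234 nm. At least triplicate.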

[14] = system: Candida albicans; assay: Antifungal activity against Candida albicans ATCC 90028 after 18 hrs by serial microdilution broth assay; type: functional; conditions: ATCC 90028, 18 h
In short: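 Yeast microdilution in RPMI 1640 with glutamine plus 2% glucose, 1000 to 0.78125 µg/ml from 10 mg/ml DMSO stocks. Growth read with XTT (10 mg/ml) mixed 7:1 with menadione (1 mg/ml in acetone), absorbance at 540 nm. MIC taken as lowest concentration giving 50% growth inhibition versus untreated cells; tests in duplicate.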

[15] = system: Staphylococcus aureus; assay: Antibacterial activity against Staphylococcus aureus ATCC 6538 after 18 hrs by serial microdilution broth assay; type: functional; conditions: ATCC 6538, 18 h
In short: (§4)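 Broth microdilution MIC per EUCAST for aerobic bacteria in Mueller-Hinton broth, serial dilution 1000 to 0.78125 µg/ml from 10 mg/ml DMSO stocks. Inoculum from trypticase soy broth cultures (18 h, 37 °C), set to 0.5 McFarland in PBS pH 7.4, diluted 1:10. 18 h aerobic incubation at 35 °C in dark, then TTC 0.5 mg/ml for 3 h, HCl-isopropanol, A490. MIC = lowest concentration giving 50% inhibition versus untreated; duplicates.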

[16] = system: Staphylococcus aureus; assay: Antibacterial activity against methicillin sensitive Staphylococcus aureus ATCC 25923 after 18 hrs by serial microdilution broth assay; type: functional; conditions: ATCC 25923, 18 h
In short: (§5)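 EUCAST-based broth microdilution in Mueller-Hinton broth. Glycerol stock cultures grown in trypticase soy broth 18 h at 37 °C; inoculum in PBS pH 7.4 at 0.5 McFarland, diluted 1:10 in broth. Compounds from DMSO stocks, 1000 to 0.78125 µg/ml; 18 h aerobic, 35 °C, dark. TTC 0.5 mg/ml added, 3 h, then HCl/isopropanol, A490. MIC = lowest concentration giving 50% inhibition vs untreated; duplicates, averaged.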

[17] = system: Staphylococcus aureus; assay: Antibacterial activity against methicillin sensitive Staphylococcus aureus ATCC 25213 after 18 hrs by serial microdilution broth assay; type: functional; conditions: ATCC 25213, 18 h; in short: as §4
[18] = system: Staphylococcus aureus; assay: Antibacterial activity against methicillin resistant Staphylococcus aureus MFBF 10682 after 18 hrs by serial microdilution broth assay; type: functional; conditions: MFBF 10682, 18 h; in short: as §5
[19] = system: Staphylococcus aureus; assay: Antibacterial activity against methicillin resistant Staphylococcus aureus MFBF 10679 after 18 hrs by serial microdilution broth assay; type: functional; conditions: MFBF 10679, 18 h; in short: as §5
[20] = system: Enterococcus faecalis; assay: Antibacterial activity against vancomycin susceptible Enterococcus faecalis ATCC 29212 after 18 hrs by serial microdilution broth assay; type: functional; conditions: ATCC 29212, 18 h; in short: as §4
[21] = system: Enterococcus faecalis; assay: Antibacterial activity against vancomycin resistant Enterococcus faecalis MFBF 11419 after 18 hrs by serial microdilution broth assay; type: functional; conditions: MFBF 11419, 18 h; in short: as §5
[22] = system: Bacillus pumilus; assay: Antibacterial activity against Bacillus pumilus NCTC 8241 after 18 hrs by serial microdilution broth assay; type: functional; conditions: NCTC 8241, 18 h; in short: as §4
[23] = system: Bacillus cereus; assay: Antibacterial activity against Bacillus cereus ATCC 11778 after 18 hrs by serial microdilution broth assay; type: functional; conditions: ATCC 11778, 18 h; in short: as §4
[24] = system: Bacillus spizizenii; assay: Antibacterial activity against Bacillus subtilis ATCC 6633 after 18 hrs by serial microdilution broth assay; type: functional; conditions: ATCC 6633, 18 h; in short: as §4
[25] = system: Pseudomonas aeruginosa; assay: Antibacterial activity against Pseudomonas aeruginosa ATCC 9027 after 18 hrs by serial microdilution broth assay; type: functional; conditions: ATCC 9027, 18 h; in short: as §5
[26] = system: Pseudomonas aeruginosa; assay: Antibacterial activity against Pseudomonas aeruginosa ATCC 27853 after 18 hrs by serial microdilution broth assay; type: functional; conditions: ATCC 27853, 18 h; in short: as §4
[27] = system: Pseudomonas aeruginosa; assay: Antibacterial activity against multi-drug resistant Pseudomonas aeruginosa MFBF after 18 hrs by serial microdilution broth assay; type: functional; in short: as §5
[28] = system: Escherichia coli; assay: Antibacterial activity against Escherichia coli ATCC 10535 after 18 hrs by serial microdilution broth assay; type: functional; conditions: ATCC 10535, 18 h; in short: as §4
[29] = Hemolytic activity against human RBC at 100 ug/ml after 1 hr relative to control; type: ADME, cell-based, Erythrocyte; conditions: red blood cells (RBC), read-out: Activity
[30] = Cytotoxicity against HEK cells assessed as reduction in cell viability at 12.5 to 200 ug/ml after 24 hrs by MTT assay; type: toxicity, cell-based; conditions: human, hek293, 24 h
In short: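 HEK 293 cells, 5 × 10^3 per well, treated next day for 24 h with compound (range within 200 to 1.5625 µg/ml). MTT 0.5 mg/ml in DMEM/10% FBS, 4 h at 37 °C, 5% CO2; formazan in DMSO, A570. Viability as percent of untreated control; triplicates, three independent experiments.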

inhibition [3] [%] | IC50 [4] [µM] | SMILES | Activity [1] [%] | Activity [2] [%] | IC50 [5] [µM] | IC50 [6] [µM] | IC50 [7] [µM] | IC50 [8] [µM] | IC50 [9] [µM] | IC50 [10] [µM] | IC50 [11] [µM] | IC50 [12] [µM] | inhibition [13] [%] | MIC50 [14] [µg/mL] | also measured
83 | 4.5 | CC(Cc1ccc(O)c(O)c1)C(C)Cc1ccc(O)c(O)c1 (stereo unspecified) [NORDIHYDROGUAIARETIC ACID] | 83 | 97 | – | – | – | – | – | – | – | – | – | – | –
67.4 | 40 | COc1cc(NC(C)CCCNC(=O)NNC(=O)Nc2cccc(F)c2)c2ncccc2c1 (stereo unspecified) | 75.7 | 100 | 108 | ≥ 250 | 98 | > 250 | 69 | 50 | 9.5 | 0.15 | 58.2 | – | –
33.4 | – | COc1cc(NC(C)CCCNC(=O)NNC(=O)Nc2ccc(O)cc2)c2ncccc2c1 (stereo unspecified) | 99.3 | 100 | 95 | 104 | 111 | 85 | 142 | > 100 | > 100 | 2.6 | 61.9 | – | –
33.9 | – | COc1cc(NC(C)CCCNC(=O)NNC(=O)Nc2cc(C(F)(F)F)cc(C(F)(F)F)c2)c2ncccc2c1 (stereo unspecified) | 86.8 | 88 | 18 | 22 | 13 | 17 | 20 | 18 | 16 | 2.4 | 39.9 | – | –
– | – | C[C@@H](c1ncncc1F)[C@](O)(Cn1cncn1)c1ccc(F)cc1F [VORICONAZOLE] | – | – | – | – | – | – | – | – | – | – | – | 0.5 (≈ 1.43 µM) | –

SMILES | inhibition [3] [%] | IC50 [4] [µM] | Activity [1] [%] | Activity [2] [%] | IC50 [5] [µM] | IC50 [6] [µM] | IC50 [7] [µM] | IC50 [8] [µM] | IC50 [9] [µM] | IC50 [10] [µM] | IC50 [11] [µM] | IC50 [12] [µM] | inhibition [13] [%] | MIC50 [14] [µg/mL] | also measured
COc1cc(NC(C)CCCNC(=O)Nc2ccc(Br)cc2)c2ncccc2c1 (stereo unspecified) | 37.1 | – | 46.2 | 46.4 | 18 | 25 | 23 | 20 | 23 | 30 | 23 | 2.6 | 80.4 | > 100 | MIC50 [15]: 50 µg/mL (≈ 109 µM); MIC50 [16]: > 100 µg/mL; MIC50 [17]: > 100 µg/mL; MIC50 [18]: > 100 µg/mL; MIC50 [19]: > 100 µg/mL; MIC50 [20]: > 100 µg/mL; MIC50 [21]: > 100 µg/mL; MIC50 [22]: 100 µg/mL (≈ 219 µM); MIC50 [23]: 50 µg/mL (≈ 109 µM); MIC50 [24]: 25 µg/mL (≈ 54.7 µM); MIC50 [25]: 100 µg/mL (≈ 219 µM); MIC50 [26]: 25 µg/mL (≈ 54.7 µM); MIC50 [27]: 100 µg/mL (≈ 219 µM); MIC50 [28]: > 100 µg/mL; hemolysis at 1 h, 100 ug/ml [29]: < 1%; Activity [30]: Non-Toxic
